For 16 molecules, selectivity ratio, CC50 and IC50 results are on record in ChEMBL document CHEMBL3425484, “Novel N-benzenesulfonyl sophocarpinol derivatives as coxsackie B virus inhibitors” (ACS Med Chem Lett, 2015).

Data set [1] is described as follows: Selectivity index, ratio of TC50 for african green monkey Vero cells to IC50 for Coxsackievirus B3 infected in african green monkey Vero cells. Type of data set: toxicity, cell-based. The following applies: read-out: Selectivity Index. The procedure, abridged: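 SI is calculated as TC50 (50% inhibition of Vero cell growth) divided by IC50 (50% inhibition of the respective CVB subtype's growth, from the CPE assay in Vero cells, ribavirin as positive control).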

A short description of data set [2]: Cytotoxicity against african green monkey Vero cells assessed as inhibition of cell growth after 24 hrs by CPE assay. Type of data set: cell-based. As to conditions: chlorocebus sabaeus, read-out: TC50.
The subject of the next data set is Coxsackievirus. The experiment in a line: Antiviral activity against Coxsackievirus B3 infected in african green monkey Vero cells assessed as reduction in viral-induced cytopathic effect. Type of data set: functional, organism-based. The procedure, abridged:
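Vero (African green monkey kidney) cells were infected with the CVB subtype and scored by viral cytopathogenic effect (CPE) reduction, with ribavirin as the positive control. IC50 is the concentration that inhibits CVB growth by 50%.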

Consider `O=[N+]([O-])c1ccccc1S(=O)(=O)N1C[C@@H]2CCCN3CCC[C@@H]([C@H]23)[C@H]1CCCCO`, for which the selectivity ratio in data set [1] was found to be 6.8. Besides, in data set [2], the CC50 at 24 h worked out at 244 µM. For the same molecule, the IC50 (commonly the midpoint of a concentration-inhibition curve) in the data set on Coxsackievirus came out at 35.7 µM.

As to `O=C(O)C/C=C/[C@@H]1[C@H]2CCCN3CCC[C@@H](CN1S(=O)(=O)c1ccccc1C(F)(F)F)[C@@H]23`, the selectivity ratio in data set [1] came out at 35.4. Further, the CC50 at 24 h in data set [2] is 393 µM. Besides, the IC50 in the data set with Coxsackievirus was determined as 11.1 µM.

`O=S(=O)(c1ccc(C(F)(F)F)cc1)N1C[C@@H]2CCCN3CCC[C@@H]([C@H]23)[C@H]1/C=C\CCO`: the selectivity ratio in data set [1] worked out at 22.4. The CC50 at 24 h in data set [2] came out at 93.5 µM. For the same molecule, the IC50 with Coxsackievirus stood at 4.17 µM.

Regarding `O=C(O)C/C=C\[C@@H]1[C@H]2CCCN3CCC[C@@H](CN1S(=O)(=O)c1ccc(C(F)(F)F)cc1)[C@@H]23`, the selectivity ratio in data set [1] is 14.7. In addition, the CC50 at 24 h in data set [2] came out at 272 µM. The IC50 in the data set with Coxsackievirus was found to be 18.6 µM.

`N#Cc1cccc(S(=O)(=O)N2C[C@@H]3CCCN4CCC[C@@H]([C@H]34)[C@H]2CCCC(=O)O)c1`: in data set [1], the selectivity ratio came to 5.2. Also, in data set [2], the CC50 at 24 h was 428 µM. The IC50 in the data set with Coxsackievirus was 82.3 µM.

Turning to `COC(=O)CCC[C@@H]1[C@H]2CCCN3CCC[C@@H](CN1S(=O)(=O)c1cccc([N+](=O)[O-])c1)[C@@H]23`, in data set [1], the selectivity ratio was 19.7. Further, the CC50 at 24 h in data set [2] is 68.9 µM. Also, the IC50 in the data set on Coxsackievirus worked out at 3.51 µM.

Turning to `N#Cc1ccccc1S(=O)(=O)N1C[C@@H]2CCCN3CCC[C@@H]([C@H]23)[C@H]1C/C=C/C(=O)O`, the CC50 at 24 h in data set [2] was found to be 466 µM. In addition, the IC50 in the data set on Coxsackievirus was greater than 155 µM.

As to `COC(=O)C/C=C/[C@@H]1[C@H]2CCCN3CCC[C@@H](CN1S(=O)(=O)c1ccccc1C#N)[C@@H]23`, the selectivity ratio in data set [1] was 9. Also, the CC50 at 24 h in data set [2] was determined as 80.3 µM. Moreover, the IC50 with Coxsackievirus came out at 8.92 µM.

Consider `COC(=O)CCC[C@@H]1[C@H]2CCCN3CCC[C@@H](CN1S(=O)(=O)c1ccc(C(F)(F)F)cc1)[C@@H]23`, for which the selectivity ratio in data set [1] was found to be 28.9. Moreover, in data set [2], the CC50 at 24 h was 73.4 µM. For the same molecule, the IC50 with Coxsackievirus turned out to be 2.54 µM.

On to `N#Cc1ccc(S(=O)(=O)N2C[C@@H]3CCCN4CCC[C@@H]([C@H]34)[C@H]2C/C=C/C(=O)O)cc1`, for which the selectivity ratio in data set [1] is greater than 15.7. Further, the CC50 at 24 h in data set [2] was greater than 466 µM. Also, the IC50 in the data set with Coxsackievirus was found to be 29.9 µM.

Turning to `N#Cc1cccc(S(=O)(=O)N2C[C@@H]3CCCN4CCC[C@@H]([C@H]34)[C@H]2/C=C\CCO)c1`, the selectivity ratio in data set [1] was found to be 27. Also, in data set [2], the CC50 at 24 h stood at 148 µM. For the same molecule, the IC50 with Coxsackievirus worked out at 5.47 µM.

`COC(=O)C/C=C/[C@@H]1[C@H]2CCCN3CCC[C@@H](CN1S(=O)(=O)c1cccc(C#N)c1)[C@@H]23`: in data set [1], the selectivity ratio is 9.9. In addition, in data set [2], the CC50 at 24 h worked out at 72.4 µM. In addition, the IC50 in the data set with Coxsackievirus came to 7.3 µM.

Regarding `O=C(O)CCC[C@@H]1[C@H]2CCCN3CCC[C@@H](CN1S(=O)(=O)c1ccc(C(F)(F)F)cc1)[C@@H]23`, in data set [1], the selectivity ratio was determined as 5.2. Moreover, the CC50 at 24 h in data set [2] was found to be 392 µM. Moreover, the IC50 in the data set with Coxsackievirus turned out to be 75.4 µM.

As for `COC(=O)C/C=C\[C@@H]1[C@H]2CCCN3CCC[C@@H](CN1S(=O)(=O)c1ccccc1[N+](=O)[O-])[C@@H]23`, in data set [1], the selectivity ratio is 92.1. Also, the CC50 at 24 h in data set [2] was found to be 481 µM. Besides, the IC50 in the data set on Coxsackievirus was determined as 5.23 µM.

In the case of `N#Cc1cccc(S(=O)(=O)N2C[C@@H]3CCCN4CCC[C@@H]([C@H]34)[C@H]2CCCCO)c1`, the selectivity ratio in data set [1] turned out to be 13. Also, the CC50 at 24 h in data set [2] turned out to be 147 µM. For the same molecule, the IC50 in the data set with Coxsackievirus was 11.3 µM.

With `N#Cc1ccccc1S(=O)(=O)N1C[C@@H]2CCCN3CCC[C@@H]([C@H]23)[C@H]1/C=C\CC(=O)O`, the selectivity ratio in data set [1] was found to be 15.6. Further, the CC50 at 24 h in data set [2] was 430 µM. Besides, the IC50 in the data set on Coxsackievirus was 27.6 µM.
